Bioassay records (PubChem BioAssay)
In the library only some 6.7% were active in any assay of this set; here they are far more common.
GRIN3A LBD mod: NR3A (human) ligand-binding domain modulation; NR3A LBD differential scanning fluorimetry, Tm shift; 0% = protein alone, 100% = glycine-bound protein; Tm shift relative to glycine control, % at 25 µM; hit rate 2.5% among 340,000;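 active = melting temperature shift of at least 10% of the positive control shift, at one fixed dose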
CHOP inhibitor: blocks CHOP induction under ER stress; CHO-K1 CHOP-promoter luciferase, tunicamycin-induced, 15-18 h; inhibition, % at 10 µM; AID 2732; hit rate 3.8% among 220,000;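 active = compounds that reduced the stress-induced luciferase reporter signal by more than about 70% of percent inhibition, limit read from the data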;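 note: 0% = tunicamycin plus vehicle and 100% = wells without tunicamycin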
Beta apoptosis: blocks beta cell apoptosis | AID 435005 | INS-1E cytokine-induced death, ATP luminescence, 48 h; percent of positive-control rescue, neutral wells zero | hit rate 0.8% among 300,000 | protection from apoptosis, % (concentration not given with the values);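 active = Every replicate reaches about 75%, or at least half do and their mean reaches it too, limit read from the data; inconclusive = At least half of replicates reach the limit but their mean does not; inactive = Under half of replicates reach the limit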;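 note: 0% = cytokine-treated negative control wells and 100% = positive control rescue; higher means more ATP so stronger rescue from cytokine killing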
T cruzi inh: T. cruzi replication inhibition; inhibition, % (concentration not given with the values); hit rate 1.4% among 300,000; T. cruzi beta-gal in NIH3T3, luminescence, 90 h;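 active = mean inhibition across valid replicates above about 55%, limit read from the data; inconclusive = mean below that limit but half or more replicates reach it; inactive = mean below it, under half of replicates reach it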;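 note: signal also drops with host cell toxicity which is not excluded here; 0% = plate median of DMSO wells and 100% = zero luminescence signal; higher percent means less beta-gal luminescence so fewer parasites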
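Assay system: NIH/3T3 host cells with β-galactosidase reporter T. cruzi; input: 5,000 host fibroblasts per well; compound: single 50 nL compound addition per well in DMSO; timing: ≥90 h infection period, 3 h prior cell attachment; measured by: GalScreen β-gal luminescence, detergent lysis, 60 min; evaluation: percent inhibition of parasite-derived β-gal signal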
PREPL inh: inhibits the human prolyl oligopeptidase-like enzyme. Q4J6C6. recombinant PREPL, fluorescence polarization activity-based probe. inhibition, % at 5.96 µM. hit rate 0.68% among 320,000. AID 2751; in the data active = inhibition above about 43%;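 note: 0% = enzyme with DMSO and 100% = wells lacking enzyme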
Target sequence (Q4J6C6 whole entry, looked up): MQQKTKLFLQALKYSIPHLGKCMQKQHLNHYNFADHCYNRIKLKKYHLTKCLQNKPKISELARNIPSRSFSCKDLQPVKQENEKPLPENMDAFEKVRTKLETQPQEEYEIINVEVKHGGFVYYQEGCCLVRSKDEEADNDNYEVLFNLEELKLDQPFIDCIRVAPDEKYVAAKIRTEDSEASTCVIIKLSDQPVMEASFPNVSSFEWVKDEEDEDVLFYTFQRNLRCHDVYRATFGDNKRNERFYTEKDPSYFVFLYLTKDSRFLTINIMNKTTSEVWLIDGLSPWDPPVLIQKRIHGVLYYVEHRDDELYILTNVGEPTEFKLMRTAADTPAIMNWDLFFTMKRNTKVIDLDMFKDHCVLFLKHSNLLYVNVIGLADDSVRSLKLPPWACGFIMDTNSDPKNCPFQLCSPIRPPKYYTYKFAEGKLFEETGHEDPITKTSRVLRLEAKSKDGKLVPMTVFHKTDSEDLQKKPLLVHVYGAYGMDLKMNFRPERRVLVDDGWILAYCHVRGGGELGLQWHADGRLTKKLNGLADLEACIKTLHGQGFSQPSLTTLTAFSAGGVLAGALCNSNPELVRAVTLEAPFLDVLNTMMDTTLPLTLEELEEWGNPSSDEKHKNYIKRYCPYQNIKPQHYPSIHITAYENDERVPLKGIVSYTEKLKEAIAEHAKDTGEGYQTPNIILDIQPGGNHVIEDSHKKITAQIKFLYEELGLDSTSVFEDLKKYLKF
CSC inhib: blocks cancer stem cells; cancer stem cell-like cells viability, luminescence; inhibition, % at 7.5 µM; hit rate 1.1% among 300,000; in the data active = inhibition above about 75%; inconclusive = no clear call, values can overlap the other calls; tested in HMLE shEcad cells
* marks the source's active call; other numbers are inactive results; ? = inconclusive; . = not tested or not shown.

SMILES | GRIN3A LBD mod | CHOP inhibitor | Beta apoptosis | T cruzi inh | PREPL inh | CSC inhib
O=c1oc2ccccc2cc1-c1ccccc1 | 0.2 | 3.4 | 4.2 | -41.6 | -12.7 | -2.6
CCCOc1ccc(CCC(=O)N/N=C/c2ccc([N+](=O)[O-])o2)cc1 | -0.2 | -25.8 | 12.2 | 52.0 | 3.3 | -5.3
COC(=O)Cn1c2ccc(Cl)cc2c2nc(C)sc21 | 2.4 | 6.8 | -7.6 | -7.7 | 2.9 | -14.5
Cc1ccc(SCCN2CCN(Cc3ccccc3)CC2)cc1 | 1.8 | . | 0.9 | 72.5* | -8.4 | 43.0
CS(=O)(=O)Nc1ccccc1C(=O)Nc1cccc(Cl)c1 | 0.8 | -14.0 | 31.1 | -2.8 | 17.1 | 75.6*
Cc1ncc(CO)c(/C=N/NC(=S)Nc2ccc(Cl)c(Cl)c2)c1O | 23.0* | 46.3 | 42.3 | 7.5 | 25.1 | 57.7
Cc1ccc(C2=NCCn3nc4cc([N+](=O)[O-])ccc4c32)cc1 | -2.1 | . | -0.5 | -15.6 | 8.7 | -17.8
O=c1[nH]c(N2CCCCC2)nc2ncn(Cc3ccccc3)c12 | 0.1 | 6.2 | 0.2 | 8.3 | 6.1 | -1.9
COc1ccc(N=Cc2nc(-c3ccco3)oc2O)cc1 | -11.0 | -4.6 | -2.5 | 4.7 | 17.6 | 1.1
Cc1ccccc1Nc1nnc(SCC(=O)NC2CCCc3ccccc32)s1 (stereo unspecified) | -2.2 | 21.1 | 2.0 | -10.1 | 8.3 | -8.7
Cc1ccc2cc(/C=N/NC(=O)[C@H]3C[C@@H]3c3ccccc3)c(Cl)nc2c1 | 0.0 | 57.2 | 6.0 | 55.5* | -17.0 | 6.4
Cc1ccc(Oc2nc(-c3ccccc3)ncc2S(=O)(=O)c2ccc(C)cc2)cc1 | 11.4* | 14.4 | 3.2 | 19.6 | -2.0 | -2.4
CN(C)c1ccc(S(=O)(=O)NCC(=O)OCC(=O)Nc2cc(Cl)cc(Cl)c2)cc1[N+](=O)[O-] | 17.8* | 67.2 | . | -15.3 | 21.7 | -7.2
COc1ccc(CN(C)CCc2ccccn2)cc1OC | 0.8 | 14.3 | -3.0 | . | 19.1 | 11.7
Cc1ncc(CO)c(/C=N/NC(=O)c2cc3c(s2)CCCC3)c1O | 0.0 | 57.5 | 88.3* | 4.9 | 3.6 | 72.4
CCN(CC)S(=O)(=O)c1cccc(C(=O)N/N=C/c2cccc(O)c2O)c1 | -2.7 | 35.8 | 42.3 | 3.5 | 15.4 | 97.6*
N#CC1=C(N)Oc2cc(O)c(C=Nc3ccccc3)cc2C1c1ccccc1 (stereo unspecified) | -4.1 | 60.4 | -3.8 | -0.8 | 21.8 | -1.1
Cc1cccn2c(=O)c3cc(C(=O)NC4CCCC4)sc3nc12 | 4.9 | . | . | 16.3 | -15.0 | -0.2
CC(=O)Nc1ccc(NC(=O)c2cc(-c3cc(C)cc(C)c3O)n[nH]2)cc1 | 35.4* | . | 0.3 | 6.8 | 13.9 | 66.9
COc1ccccc1CNC(=O)c1ccccc1NC(=O)C1=C(C)OCCS1 | -1.6 | . | -3.2 | 2.9 | 2.7 | -4.7
O=C1c2c(Br)c(Br)c(Br)c(Br)c2C(=O)N1c1ccccn1 | -0.7 | . | -11.2 | -45.5 | -5.2 | 83.8*
O=C1CCc2cc(S(=O)(=O)N3CCN(c4cccc(C(F)(F)F)c4)CC3)ccc2N1 | -5.6 | 87.3* | 7.4 | -8.6 | -8.8 | -7.4
CCCc1nc2oc3c(OC)ncnc3c2c2c1COC(C)(C)C2 | 0.3 | 81.9* | 6.7 | . | -0.1 | -3.8
Cn1cc(/C=N/NC(=O)c2cc3cc(Br)ccc3o2)c2ccccc21 | 21.8* | -12.2 | 0.4 | 9.9 | 14.6 | 31.3
COc1ccc(NS(=O)(=O)c2cccc(NC(=O)c3ccc(S(=O)(=O)N4CCCCCC4)cc3)c2)cc1 | 5.4 | 75.0* | 99.7* | -5.4 | -13.9 | .
SMILES | GRIN3A LBD mod | CHOP inhibitor | Beta apoptosis | T cruzi inh | PREPL inh | CSC inhib
COc1cccc(-c2sc3ccc(OC)cc3c2-c2ccc(OCCN3CCOCC3)cc2)c1 | 1.8 | . | -4.3 | . | 13.3 | 104.0*
O=c1cc(-c2ccc(O)cc2)oc2c1ccc1ccccc12 | 0.2 | . | -5.7 | . | 0.1 | 24.5
O=C(NNC(=O)C12CC3CC(CC(C3)C1)C2)c1cnccn1 | -2.9 | 17.6 | 0.6 | -26.5 | -4.3 | 4.6
CCCCCCc1ccc(N2C[C@H](Cc3ccccc3)[C@@H](CC(=O)Nc3ccccc3)C2=O)cc1 | -3.4 | . | 103.9* | 13.1 | -3.9 | 36.0
Cc1cc(C)n2nc(C)c(-c3ccccc3)c2n1 | -1.6 | . | -3.2 | 5.2 | -2.3 | -11.6
O=[N+]([O-])c1ccc2c(c1)N([O-])C1(CCCCC1)[N+]2=O | -1.5 | 95.3* | . | . | . | .
CCCCNC(=O)CCn1c(=O)c2ccccc2n(Cc2ccc(Cl)cc2)c1=O | -2.9 | 87.4* | -2.1 | 8.0 | 1.3 | 2.2
O=C1C=C(c2ccc(C(=O)O)c(Cl)c2)C[C@@H](c2ccc3c(c2)OCO3)C1 | 2.2 | . | 0.4 | . | -0.5 | -11.7
Nc1[nH]n2c(=O)cc(-c3ccccc3)nc2c1N=Nc1ccc(S(N)(=O)=O)cc1 | 25.5* | 4.2 | 3.7 | 11.6 | 26.4 | -7.7
CN1CCc2c(sc3nc(NN)n(Cc4ccccc4)c(=O)c23)C1 | -4.4 | -3.9 | 2.1 | 38.6 | 26.4 | -6.0
CC1CCc2cc(F)cc3c(O)c(C(=O)NCC4CCCO4)c(=O)n1c23 (stereo unspecified) | 5.6 | 76.7* | -0.9 | 5.6 | 11.8 | 24.7
CN(CCc1ccccn1)Cc1ccc(Cl)cc1 | 0.1 | -11.9 | -3.8 | 56.2* | -3.9 | -18.5
CN(C)c1ccc(NS(=O)(=O)c2cc(Cl)ccc2Cl)cc1 | -20.4 | 19.1 | -0.3 | 11.7 | -9.5 | 23.6
CCOC(=O)/C(=N/Nc1ccccc1)c1csc(Nc2ccccc2)n1 | 26.1* | 20.4 | 16.2 | 61.5* | 8.5 | 107.3*
COc1ccc(OC)c(C(=O)N2CCC(n3nccc3NC(=O)CC(C)C)CC2)c1 | -0.1 | . | -7.5 | 16.8 | 18.2 | 14.4
COc1cccc(NC(=O)c2ccc(-c3ccc([N+](=O)[O-])cc3)o2)c1 | 16.9* | 13.8 | 0.8 | -2.1 | 3.9 | 2.1
COc1ccc(NS(=O)(=O)c2cccc(C(=O)O)c2)cc1S(=O)(=O)N1CCCCC1 | -1.1 | . | -1.0 | . | 3.7 | -18.9
Cc1cccc2cc(C#N)c(NCCNS(=O)(=O)c3ccccc3)nc12 | 0.2 | 38.1 | -0.4 | -4.2 | -0.4 | -6.3
C=C[C@H](CC(C)C)N(Cc1ccccc1)S(=O)(=O)N(Cc1ccc(OC)cc1)[C@H](C=C)CC(C)C | -0.8 | . | 114.8* | . | 11.5 | 5.3
CC(=O)Nc1ccc(N=Nc2ccc(O)cc2)cc1 | 15.1* | 23.6 | -1.6 | -4.7 | 0.0 | -1.6
O=C(COC(=O)C1CC1)NCc1ccccc1 | 2.1 | . | . | . | . | .
Cc1ccc(OCC(=O)NNC(=S)NC(=O)C(C)(C)C)c(Br)c1 | -2.5 | 92.0* | 20.5 | 27.1 | 4.3 | 15.5
CCc1ccc2nc(NC(=O)c3ccc(N4C(=O)CCC4=O)cc3)sc2c1 | -0.2 | 80.5* | -1.7 | -7.4 | -3.3 | 5.3
CCOC(=O)C1CCN(C(=O)Cn2nc(C)n3c(cc4cc(C)ccc43)c2=O)CC1 | -2.6 | . | 10.3 | 5.9 | 7.8 | 0.2
CCc1c(C)sc(NC(=O)Cn2nc(C(F)(F)F)c3c2CCCC3)c1C#N | 8.7 | 93.3* | -8.1 | -9.1 | -8.5 | 8.6
